Compound activity (PubChem BioAssay)
TAAR1 antagonist = human TAAR1 antagonism. CHO RD-HGA16 TAAR1, Fluo-8 calcium fluorescence, antagonist. actives 1.5% (n = 360,000). inhibition, % at 3 µM;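 active = inhibition above a per-plate cutoff, the mean inhibition of test compounds on that plate plus 3 SD, cut at about 49% in these data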;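 also: 0% = DMSO plus EC80 beta-PEA response and 100% = DMSO alone without agonist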
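Test system: RD-HGA16 CHO cells with stable hTAAR1 and Gα16 / Probe or stimulus: EC80 β-phenethylamine stimulus / Times: seeding 17-24 h prior, 75-min 37 °C, 30-min RT dye loading / Detection: Fluo-8 calcium-sensitive fluorescence / Read-out basis: % inhibition scaled between DMSO and EC80 PEA controls / Repeats: singlicate, one well per test compound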
CHO parental Ca = signal in parental CHO cells, OX1R antagonist counter-screen; actives 0.63% (n = 330,000); inhibition, % at 5.6 µM; AID 463079; parental CHO-K1, ATP-induced calcium, Fluo-8 fluorescence;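 active = inhibition above that plate's mean sample inhibition plus 3 SD, cut at about 26% in these data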;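 also: 0% = ATP-challenged DMSO wells and 100% = DMSO wells without ATP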
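Material: Parental CHO cells | Reagent: ATP | Compound dosing: Single nominal dose of 5.6 µM per compound | Detection: Intracellular calcium via Fluo-8 no-wash fluorescent dye | Read-out: % inhibition of ATP-induced calcium mobilization | Benchmarks: Low control ATP plus DMSO, high control DMSO only | Replicates: Singlicate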
OX1R antag-1 = human HCRTR1 antagonism; O43613; actives 0.43% (n = 330,000); CHO/OX1R cells, Fluo-8 calcium fluorescence, orexin A; inhibition, % at 5 µM;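 active = inhibition above its plate's threshold, mean inhibition of all tested compounds on the plate plus 3 SD, cut at about 37% in these data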;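 also: 0% = orexin A challenge wells and 100% = SB-334867-A antagonist wells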
OX1R antag-2 = OX1R (human) antagonism. O43613. OX1R-expressing cells, FRET antagonist read-out. inhibition, % at 6.6 µM. actives 1.8% (n = 330,000). AID 485270; in the data active = inhibition mostly above about 38%, no sharp cut-off; inactive = mostly below about 40%;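 also: 0% = agonist challenge alone and 100% = reference antagonist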
TAAR1 agonist = human TAAR1 agonism; Q96RJ0; activation, % at 3 µM; actives 0.99% (n = 360,000); AID 624467; CHO RD-HGA16 TAAR1, Fluo-8 calcium fluorescence; vehicle wells 0%, saturating PEA agonist 100%;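 active = activation above the mean activation of all test compounds in the run plus 3 SD, cut at about 38% in these data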
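Assay system – CHO-derived RD-HGA16 cells with stable Gα16 and human TAAR1 · Compound dosing – one-point dosing at 3 µM (nominal) · Incubation – 17-24 h seeding, 75 min 37 °C dye, 30 min RT · Measured by – kinetic Fluo-8 calcium fluorescence · Control set – DMSO vehicle as 0%, PEA at EC100 as 100% · Repeats – single well for each compound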
OX1R HTRF confirm = OX1R (human) antagonism, HTRF confirmed. actives 49% (n = 1,800). shares compounds with OX1R antag-2. OX1R-expressing cells, HTRF antagonist assay. inhibition, % at 6.6 µM; in the data active = inhibition above about 55%;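 also: CHO cells expressing OX1R stimulated with orexin A at about EC80; 0% = agonist challenge alone and 100% = reference antagonist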
CHO-K1 HTRF cnt = counter-screen: parental CHO-K1 HTRF response | shares compounds with OX1R antag-2 | parental CHO-K1 cells, HTRF counterscreen | inhibition, % at 6.6 µM | actives 48% (n = 1,800) | AID 493232; in the data active = inhibition above about 17%;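 also: 0% = agonist challenge with vehicle and 100% = vehicle alone without agonist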
* = called active by the depositor; x = not tested or not shown. Most compounds without a hit are left out; they make up all but 3.9% or so of the library.

SMILES | TAAR1 antagonist | CHO parental Ca | OX1R antag-1 | OX1R antag-2 | TAAR1 agonist | OX1R HTRF confirm | CHO-K1 HTRF cnt
CCOC(=O)c1c(-c2ccccc2)csc1NC(=O)CCN1C(=O)c2ccccc2C1=O | -2 | -23 | -9 | 9 | 1 | x | x
Cn1c(N)c(C(=O)COC(=O)c2ccc([N+](=O)[O-])o2)c(=O)n(C)c1=O | 0 | -11 | -11 | 105* | 0 | 31 | 55*
Cc1nnc(N/N=C\c2ccc(-c3cccc(C(=O)O)c3)o2)n1N | -4 | 1 | -1 | 115* | 16 | 48 | 33*
O=C(NCC1CCOCC1)c1ccc(-c2ccc(F)c(F)c2)c2ccoc12 | -16 | x | x | x | 1 | x | x
Cc1cnc([N+](=O)[O-])n1CCOC(=O)NC(=O)c1cccc(F)c1 | -9 | -15 | -14 | 78* | 9 | 60* | 16
CCCCOC(=O)c1ccc(NC(=O)c2ccccc2OC)cc1 | 12 | -6 | 2 | 47 | 1 | x | x
